{
  "source": "ChEMBL document CHEMBL3414433",
  "about": "“Discovery and profiling of a selective and efficacious Syk inhibitor” (J Med Chem, 2015)",
  "key": {"[1]": {"test": "Cytotoxicity against C57BL/6 mouse bone marrow cells assessed as growth inhibition preincubated for 4 days followed by [3H]-thymidine addition measured after 5 hrs by betaplate counting analysis", "assay_type": "cell-based, Bone marrow cell", "conditions": "Mus musculus, C57BL/6, Bone marrow cell"}, "[2]": {"test": "Drug uptake in blood of Lewis rat collagen-induced arthritis model at 30 mg/kg, po qd administered on day 15 post immunization measured at 24 hrs on day 18", "assay_type": "ADME, organism-based", "set-up": "dose 30 mg/kg, route oral", "conditions": "read-out: Drug uptake", "outline": "(§1)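 Collagen-arthritic Lewis rats given 3, 10 or 30 mg/kg p.o. once daily from day 15; blood levels measured on day 18 (third day of treatment) at 4, 8 and 24 h after dosing.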"}, "[3]": {"biological_target": "T1, Tyrosine-protein kinase ZAP-70 (Homo sapiens, UniProt P43403)", "T1 sequence (P43403 whole entry)": "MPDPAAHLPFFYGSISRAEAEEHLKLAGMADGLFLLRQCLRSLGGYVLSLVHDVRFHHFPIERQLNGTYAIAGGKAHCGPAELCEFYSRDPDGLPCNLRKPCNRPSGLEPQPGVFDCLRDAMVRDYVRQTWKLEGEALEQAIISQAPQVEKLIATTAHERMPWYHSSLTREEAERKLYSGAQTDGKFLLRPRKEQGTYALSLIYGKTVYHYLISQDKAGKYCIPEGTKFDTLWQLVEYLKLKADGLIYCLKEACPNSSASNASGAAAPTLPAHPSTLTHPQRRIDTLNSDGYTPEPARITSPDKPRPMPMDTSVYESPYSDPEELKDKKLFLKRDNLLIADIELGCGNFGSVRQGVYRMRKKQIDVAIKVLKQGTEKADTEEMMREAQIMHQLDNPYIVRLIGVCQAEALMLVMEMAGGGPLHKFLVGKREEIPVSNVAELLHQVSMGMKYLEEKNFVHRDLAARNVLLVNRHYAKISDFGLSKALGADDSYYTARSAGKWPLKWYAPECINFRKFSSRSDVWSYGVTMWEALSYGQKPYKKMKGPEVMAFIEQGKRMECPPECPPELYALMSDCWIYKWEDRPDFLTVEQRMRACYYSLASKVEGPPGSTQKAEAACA", "test": "Competitive binding affinity to human ZAP70"}, "[4]": {"biological_target": "T2, Voltage-gated inwardly rectifying potassium channel KCNH2 (Homo sapiens, UniProt Q12809)", "T2 sequence (Q12809 whole entry)": "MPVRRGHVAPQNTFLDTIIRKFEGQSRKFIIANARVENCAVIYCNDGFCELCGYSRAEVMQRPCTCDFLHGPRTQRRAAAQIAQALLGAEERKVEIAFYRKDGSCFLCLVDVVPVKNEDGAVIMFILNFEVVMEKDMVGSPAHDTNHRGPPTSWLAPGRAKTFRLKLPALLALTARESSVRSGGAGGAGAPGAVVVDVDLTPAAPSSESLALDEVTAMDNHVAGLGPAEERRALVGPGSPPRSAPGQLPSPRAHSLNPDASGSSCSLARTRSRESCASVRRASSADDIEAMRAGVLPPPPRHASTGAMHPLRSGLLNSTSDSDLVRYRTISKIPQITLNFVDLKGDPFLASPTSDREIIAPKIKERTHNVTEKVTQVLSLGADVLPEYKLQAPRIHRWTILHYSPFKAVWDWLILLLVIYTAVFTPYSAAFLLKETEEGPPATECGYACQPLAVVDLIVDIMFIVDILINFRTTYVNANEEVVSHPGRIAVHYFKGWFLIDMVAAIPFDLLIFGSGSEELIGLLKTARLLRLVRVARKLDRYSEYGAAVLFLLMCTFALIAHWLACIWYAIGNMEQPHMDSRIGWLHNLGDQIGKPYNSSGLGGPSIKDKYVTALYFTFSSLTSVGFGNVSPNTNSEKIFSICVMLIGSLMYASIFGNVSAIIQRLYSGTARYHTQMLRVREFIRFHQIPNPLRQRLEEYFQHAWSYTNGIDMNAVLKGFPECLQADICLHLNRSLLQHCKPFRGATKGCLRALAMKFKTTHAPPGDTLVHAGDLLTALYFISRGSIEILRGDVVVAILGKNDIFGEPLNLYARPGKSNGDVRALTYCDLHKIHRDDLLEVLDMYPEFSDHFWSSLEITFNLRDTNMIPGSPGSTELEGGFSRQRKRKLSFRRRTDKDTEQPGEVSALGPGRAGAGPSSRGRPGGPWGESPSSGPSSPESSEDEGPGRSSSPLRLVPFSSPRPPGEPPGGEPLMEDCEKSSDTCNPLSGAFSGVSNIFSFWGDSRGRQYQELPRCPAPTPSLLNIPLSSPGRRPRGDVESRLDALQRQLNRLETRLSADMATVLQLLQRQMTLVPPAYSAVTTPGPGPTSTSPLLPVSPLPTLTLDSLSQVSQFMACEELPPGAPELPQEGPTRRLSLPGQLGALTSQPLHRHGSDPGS", "test": "Inhibition of human ERG by GLP study"}, "[5]": {"test": "Oral bioavailability in Sprague-Dawley rat at 3 mg/kg administered as cassette dosing", "assay_type": "ADME, organism-based", "conditions": "in vivo", "outline": "(§2)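 Rats were dosed i.v. at 1 mg/kg in NMP/PEG200 (3:7) and p.o. at 3 mg/kg in CMC/water/Tween (0.5:99:0.5). PK parameters were derived from blood concentration–time curves for both routes.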"}, "[6]": {"test": "Drug uptake in blood of Lewis rat collagen-induced arthritis model at 10 mg/kg, po qd administered on day 15 post immunization measured at 8 hrs on day 18", "assay_type": "ADME, organism-based", "set-up": "dose 10 mg/kg, route oral", "conditions": "read-out: Drug uptake", "outline": "as §1"}, "[7]": {"test": "Mean residence time in Beagle dog at 0.1 mg/kg, iv and 0.3 mg/kg, po", "assay_type": "ADME, organism-based, Canis lupus familiaris", "conditions": "in vivo", "outline": "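Beagle dogs dosed one-in-one. The i.v. dose was 0.1 mg/kg in NMP/PEG200 (3:7), and the p.o. dose was 0.3 mg/kg in MC/water (0.5:99.5). Blood levels were followed after each route.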"}, "[8]": {"biological_target": "T3, Tyrosine-protein kinase SYK (Homo sapiens, UniProt P43405)", "test": "Inhibition of Syk in anti-CD32 stimulated CD14+ human monocytes assessed as phospho-SLP76 level preincubated for 30 mins followed by anti-CD32 stimulation measured after 5 mins by flow cytometric analysis"}, "[9]": {"biological_target": "Proto-oncogene tyrosine-protein kinase ROS (Homo sapiens, UniProt P08922)", "sequence (P08922 whole entry)": "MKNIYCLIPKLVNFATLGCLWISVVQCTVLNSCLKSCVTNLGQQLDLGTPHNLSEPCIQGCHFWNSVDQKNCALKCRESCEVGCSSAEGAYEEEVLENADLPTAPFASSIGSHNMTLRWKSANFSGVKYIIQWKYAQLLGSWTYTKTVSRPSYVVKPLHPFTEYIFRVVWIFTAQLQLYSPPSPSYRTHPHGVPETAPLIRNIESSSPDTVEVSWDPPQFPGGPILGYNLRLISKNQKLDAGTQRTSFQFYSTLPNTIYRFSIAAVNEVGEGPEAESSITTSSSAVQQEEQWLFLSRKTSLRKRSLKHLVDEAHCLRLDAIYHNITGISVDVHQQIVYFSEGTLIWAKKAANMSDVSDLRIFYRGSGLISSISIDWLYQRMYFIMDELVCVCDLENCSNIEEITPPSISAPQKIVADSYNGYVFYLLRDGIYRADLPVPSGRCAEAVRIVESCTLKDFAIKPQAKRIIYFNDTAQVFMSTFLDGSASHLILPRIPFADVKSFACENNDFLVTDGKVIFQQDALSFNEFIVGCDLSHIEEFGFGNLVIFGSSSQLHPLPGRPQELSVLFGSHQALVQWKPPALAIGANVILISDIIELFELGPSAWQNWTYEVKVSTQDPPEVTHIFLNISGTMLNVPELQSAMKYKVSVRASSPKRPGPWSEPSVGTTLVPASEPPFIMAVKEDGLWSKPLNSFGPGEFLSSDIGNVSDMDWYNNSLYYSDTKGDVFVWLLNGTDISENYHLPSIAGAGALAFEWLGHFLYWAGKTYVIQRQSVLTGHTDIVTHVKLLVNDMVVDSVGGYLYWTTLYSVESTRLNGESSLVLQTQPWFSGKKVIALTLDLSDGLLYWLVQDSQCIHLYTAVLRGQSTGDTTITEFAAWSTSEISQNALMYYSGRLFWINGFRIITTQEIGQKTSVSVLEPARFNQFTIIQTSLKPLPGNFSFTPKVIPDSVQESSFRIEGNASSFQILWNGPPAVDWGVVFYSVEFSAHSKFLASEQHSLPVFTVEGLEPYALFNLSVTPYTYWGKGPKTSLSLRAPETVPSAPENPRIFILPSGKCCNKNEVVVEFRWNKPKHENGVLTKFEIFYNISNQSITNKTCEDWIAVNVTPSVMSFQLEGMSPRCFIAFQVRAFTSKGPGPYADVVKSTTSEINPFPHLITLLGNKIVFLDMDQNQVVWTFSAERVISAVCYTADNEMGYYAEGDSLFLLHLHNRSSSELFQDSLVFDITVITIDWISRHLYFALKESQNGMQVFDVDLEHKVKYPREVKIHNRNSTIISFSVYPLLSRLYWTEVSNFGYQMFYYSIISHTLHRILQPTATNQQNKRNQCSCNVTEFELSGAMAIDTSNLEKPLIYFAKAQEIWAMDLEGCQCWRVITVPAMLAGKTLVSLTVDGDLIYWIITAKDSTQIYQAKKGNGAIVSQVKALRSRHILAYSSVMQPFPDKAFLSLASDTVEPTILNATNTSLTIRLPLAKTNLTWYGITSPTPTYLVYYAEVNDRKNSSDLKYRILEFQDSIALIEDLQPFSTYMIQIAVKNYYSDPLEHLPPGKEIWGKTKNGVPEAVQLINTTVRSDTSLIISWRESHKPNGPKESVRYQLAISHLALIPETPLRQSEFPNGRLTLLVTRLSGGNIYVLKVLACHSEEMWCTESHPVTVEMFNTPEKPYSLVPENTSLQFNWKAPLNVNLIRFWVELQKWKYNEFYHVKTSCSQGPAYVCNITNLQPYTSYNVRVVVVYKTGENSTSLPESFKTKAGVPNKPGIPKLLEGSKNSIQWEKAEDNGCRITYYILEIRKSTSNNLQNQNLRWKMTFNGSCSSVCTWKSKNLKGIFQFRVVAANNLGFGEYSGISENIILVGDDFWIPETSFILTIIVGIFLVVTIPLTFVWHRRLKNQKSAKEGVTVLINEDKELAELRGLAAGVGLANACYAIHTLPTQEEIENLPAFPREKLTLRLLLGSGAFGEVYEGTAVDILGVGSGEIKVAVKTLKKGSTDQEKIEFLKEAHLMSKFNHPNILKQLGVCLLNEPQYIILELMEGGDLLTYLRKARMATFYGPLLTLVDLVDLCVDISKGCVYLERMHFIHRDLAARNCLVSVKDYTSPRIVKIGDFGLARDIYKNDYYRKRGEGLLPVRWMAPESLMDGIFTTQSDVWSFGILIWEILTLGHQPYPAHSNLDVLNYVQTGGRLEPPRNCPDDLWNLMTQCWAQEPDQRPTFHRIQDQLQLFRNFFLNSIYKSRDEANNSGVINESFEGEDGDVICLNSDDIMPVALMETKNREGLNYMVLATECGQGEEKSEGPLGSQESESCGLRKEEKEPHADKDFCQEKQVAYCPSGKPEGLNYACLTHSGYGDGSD", "test": "Competitive binding affinity to human ROS1"}, "[10]": {"test": "Drug uptake in blood of Lewis rat collagen-induced arthritis model at 10 mg/kg, po qd administered on day 15 post immunization measured at 4 hrs on day 18", "assay_type": "ADME, organism-based", "set-up": "dose 10 mg/kg, route oral", "conditions": "read-out: Drug uptake", "outline": "as §1"}, "[11]": {"test_system": "Canis familiaris", "test": "Dose normalized Cmax in Beagle dog at 0.1 mg/kg, iv and 0.3 mg/kg, po", "assay_type": "ADME, organism-based, Canis lupus familiaris", "conditions": "in vivo", "outline": "(§3)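 One-in-one dosing in Beagle dogs: i.v. 0.1 mg/kg in NMP/PEG200 (3:7); p.o. 0.3 mg/kg in MC/water (0.5:99.5). Exposure values dose normalized.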"}, "[12]": {"biological_target": "T3, Tyrosine-protein kinase SYK", "test": "Competitive binding affinity to human SYK", "outline": "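Kd was then determined for the kinases affected at that concentration.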"}, "[13]": {"test_system": "Rattus norvegicus", "test": "Increase in body weight gain in Lewis rat collagen-induced arthritis model at 3 to 30 mg/kg, po qd administered on day 15 post immunization measured up to day 28", "assay_type": "functional, organism-based", "outline": "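Lewis rats with collagen-induced arthritis, randomized once joints swelled and given 3, 10 or 30 mg/kg p.o. once daily from day 15 to 28; animals weighed regularly throughout, compared against vehicle-treated rats.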"}, "[14]": {"test_system": "Rattus norvegicus", "test": "Dose normalized AUC in Sprague-Dawley rat at 3 mg/kg, po administered as cassette dosing", "assay_type": "ADME, organism-based", "set-up": "dose 3 mg/kg, route oral", "conditions": "in vivo", "outline": "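Rat PK: i.v. 1 mg/kg in NMP/PEG200 (3:7); p.o. 3 mg/kg in CMC/water/Tween (0.5:99:0.5). Exposure values dose normalized.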"}, "[15]": {"biological_target": "T2, Voltage-gated inwardly rectifying potassium channel KCNH2", "test": "Inhibition of human ERG expressed in CHO cells by automated Qpatch clamp assay", "assay_type": "cell-based"}, "[16]": {"test": "Drug uptake in blood of Lewis rat collagen-induced arthritis model at 10 mg/kg, po qd administered on day 15 post immunization measured at 24 hrs on day 18", "assay_type": "ADME, organism-based", "set-up": "dose 10 mg/kg, route oral", "conditions": "read-out: Drug uptake", "outline": "as §1"}, "[17]": {"biological_target": "Tyrosine-protein kinase JAK2 (Homo sapiens, UniProt O60674)", "sequence (O60674 whole entry)": "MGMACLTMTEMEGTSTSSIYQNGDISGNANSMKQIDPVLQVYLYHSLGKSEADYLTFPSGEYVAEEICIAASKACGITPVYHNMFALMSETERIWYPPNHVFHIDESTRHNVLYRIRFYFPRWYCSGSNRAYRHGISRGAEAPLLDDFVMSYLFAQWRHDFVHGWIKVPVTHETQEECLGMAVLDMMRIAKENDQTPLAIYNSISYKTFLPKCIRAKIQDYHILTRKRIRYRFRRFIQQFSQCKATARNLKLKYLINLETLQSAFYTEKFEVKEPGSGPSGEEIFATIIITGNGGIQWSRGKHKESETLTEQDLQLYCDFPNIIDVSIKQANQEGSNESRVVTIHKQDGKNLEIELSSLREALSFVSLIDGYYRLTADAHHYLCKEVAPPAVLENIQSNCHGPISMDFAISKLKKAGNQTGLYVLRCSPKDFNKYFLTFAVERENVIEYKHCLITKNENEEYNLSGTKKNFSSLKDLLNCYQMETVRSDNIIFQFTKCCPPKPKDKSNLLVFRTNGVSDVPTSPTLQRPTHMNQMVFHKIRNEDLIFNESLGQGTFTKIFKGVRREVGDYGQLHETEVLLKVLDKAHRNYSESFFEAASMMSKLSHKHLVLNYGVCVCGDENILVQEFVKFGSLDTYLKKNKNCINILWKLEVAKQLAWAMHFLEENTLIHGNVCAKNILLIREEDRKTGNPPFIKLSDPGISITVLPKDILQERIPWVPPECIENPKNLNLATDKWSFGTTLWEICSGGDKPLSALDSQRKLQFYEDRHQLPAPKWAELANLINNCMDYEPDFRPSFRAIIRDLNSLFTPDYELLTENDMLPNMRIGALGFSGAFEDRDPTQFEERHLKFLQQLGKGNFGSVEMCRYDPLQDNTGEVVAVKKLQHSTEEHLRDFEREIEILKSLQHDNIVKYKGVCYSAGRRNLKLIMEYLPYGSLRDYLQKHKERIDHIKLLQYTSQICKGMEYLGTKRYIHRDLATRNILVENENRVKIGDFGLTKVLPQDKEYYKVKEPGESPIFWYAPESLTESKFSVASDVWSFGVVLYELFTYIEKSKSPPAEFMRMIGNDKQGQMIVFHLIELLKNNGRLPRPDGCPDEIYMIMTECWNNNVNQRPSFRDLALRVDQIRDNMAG", "test": "Competitive binding affinity to human JAK2"}, "[18]": {"biological_target": "Serine/threonine-protein kinase PAK 5 (Homo sapiens, UniProt Q9P286)", "test": "Competitive binding affinity to human PAK7"}, "[19]": {"test_system": "Canis familiaris", "test": "Dose normalized AUC in Beagle dog at 0.1 mg/kg, iv", "assay_type": "ADME, organism-based, Canis lupus familiaris", "set-up": "dose 0.1 mg/kg, route intravenous", "conditions": "in vivo", "outline": "as §3"}, "[20]": {"test": "Mean residence time in Sprague-Dawley rat at 1 mg/kg, iv and 3 mg/kg, po administered as cassette dosing", "assay_type": "ADME, organism-based", "conditions": "in vivo", "outline": "as §2"}, "[21]": {"biological_target": "Interleukin-1 receptor-associated kinase 1 (Homo sapiens, UniProt P51617)", "test": "Competitive binding affinity to human IRAK1"}, "[22]": {"test_system": "Rattus norvegicus", "test": "Antiarthritic activity in Lewis rat collagen-induced arthritis model assessed as reduction of inflammatory cell infiltration in hind paw at 3 to 30 mg/kg, po qd administered on day 15 post immunization measured after day 28 by Giemsa/safranin O staining-based assay", "assay_type": "functional, organism-based", "outline": "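Female Lewis rats (140−160 g), arthritis induced by porcine collagen immunization (day 0) and boost (day 7); rats with swollen joints randomized, dosed orally once daily from day 15 to day 28. Hind paws taken on day 28, fixed in 10% buffered formalin for 48 h, decalcified over 16 days, paraffin-embedded; 3 μm sections stained with Giemsa and safranin O and scored.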"}, "[23]": {"test": "Volume of distribution at steady state in Sprague-Dawley rat at 1 mg/kg, iv and 3 mg/kg, po administered as cassette dosing", "assay_type": "ADME, organism-based", "conditions": "in vivo, read-out: Vdss", "outline": "as §2"}, "[24]": {"biological_target": "T3, Tyrosine-protein kinase SYK"}, "[25]": {"test": "Drug uptake in Lewis rat blood at 22 mg/kg, po measured after 4 hrs", "assay_type": "ADME, organism-based", "set-up": "dose 22 mg/kg, route oral", "conditions": "read-out: Drug uptake", "outline": "(§4)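 Single oral dose of 22 mg/kg to Lewis rats; blood sampled at 2, 4 and 24 h after dosing for compound level and ex vivo FcγR-induced phospho-SLP76 in peripheral blood monocytes.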"}, "[26]": {"test": "Drug uptake in Lewis rat blood at 22 mg/kg, po measured after 2 hrs", "assay_type": "ADME, organism-based", "set-up": "dose 22 mg/kg, route oral", "conditions": "read-out: Drug uptake", "outline": "as §4"}},
  "note": "Active and inactive are the calls of the source. The calls are words filed in the database; no cut-off is given here.",
  "data": [
    {"smiles": "NC(=O)c1nnc(N[C@@H]2CCCC[C@@H]2N)nc1Nc1cccc2cc[nH]c12", "values": [
      {"measurement": "IC50", "setting": "[1]", "value": 9020, "unit": "nM"},
      {"measurement": "concentration at 24 h", "setting": "[2]", "value": 461, "unit": "nM"},
      {"measurement": "Kd", "setting": "[3]", "value": 65, "unit": "nM"},
      {"measurement": "IC50", "setting": "[4]", "value": 5000, "unit": "nM"},
      {"measurement": "bioavailability", "setting": "[5]", "value": 60, "unit": "%"},
      {"measurement": "concentration at 8 h", "setting": "[6]", "value": 349, "unit": "nM"},
      {"measurement": "MRT", "setting": "[7]", "value": 8.4, "unit": "h"},
      {"measurement": "IC50", "setting": "[8]", "value": 367, "unit": "nM"},
      {"measurement": "Kd", "setting": "[9]", "value": 120, "unit": "nM"},
      {"measurement": "concentration at 4 h", "setting": "[10]", "value": 866, "unit": "nM"},
      {"measurement": "Cmax/dose", "setting": "[11]", "value": 139, "unit": "nM"},
      {"measurement": "Kd", "setting": "[12]", "value": 0.64, "unit": "nM"},
      {"measurement": "Activity", "setting": "[13]", "value": "Active"},
      {"measurement": "AUC/dose", "setting": "[14]", "value": 877, "unit": "nM·h"},
      {"measurement": "IC50", "setting": "[15]", "value": 25900, "unit": "nM"},
      {"measurement": "concentration at 24 h", "setting": "[16]", "value": 156, "unit": "nM"},
      {"measurement": "Kd", "setting": "[17]", "value": 53, "unit": "nM"},
      {"measurement": "Kd", "setting": "[18]", "value": 12, "unit": "nM"},
      {"measurement": "AUC/dose", "setting": "[19]", "value": 3414, "unit": "nM·h"},
      {"measurement": "MRT", "setting": "[20]", "value": 8.7, "unit": "h"},
      {"measurement": "Kd", "setting": "[21]", "value": 67, "unit": "nM"},
      {"measurement": "Activity", "setting": "[22]", "value": "Active"},
      {"measurement": "Vd", "setting": "[23]", "value": 16.4, "unit": "L/kg"},
      {"measurement": "IC50", "setting": "[24]", "value": 35, "unit": "nM"},
      {"measurement": "concentration at 4 h", "setting": "[25]", "value": 1100, "unit": "nM"},
      {"measurement": "concentration at 2 h", "setting": "[26]", "value": 900, "unit": "nM"}
    ]}
  ]
}
